Data: ChEMBL document CHEMBL1143898, “Synthesis and study of antiviral and anti-radical properties of aminophenol derivatives” (Bioorg Med Chem Lett, 2008)
Calls of active or inactive are those of the source.

system: Human alphaherpesvirus 1; test: Antiviral activity against HSV1-induced cytopathic effect in human rhabdomyosarcoma cells assessed as suppression of viral replication; assay type: functional, organism-based
Method in brief: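 HSV-1 infected human rhabdomyosarcoma (RD) cell culture; cytopathic effect based method. Compound predissolved in 10% ethanol, then twofold dilutions made in maintenance medium 199. Criterion: reduction of virus titer relative to untreated infected control; concentrations suppressing virus replication by 50% and 90% calculated (EC50, EC90).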

In order of rising EC50:
1. CC(=O)Nc1cc(C(C)(C)C)cc(C(C)(C)C)c1O  8.5 µM
2. CCCC(=O)Nc1cc(C(C)(C)C)cc(C(C)(C)C)c1O  8.6 µM
3. CC(C)(C)c1cc(Nc2ccccc2)c(O)c(C(C)(C)C)c1  23 µM
4. CCC(=O)Nc1cc(C(C)(C)C)cc(C(C)(C)C)c1O  38.2 µM
5. CC(C)(C)c1cc(N)c(O)c(C(C)(C)C)c1  87.3 µM
6. COc1c(Nc2ccccc2)cc(C(C)(C)C)cc1C(C)(C)C  255 µM
7. COc1c(NC(C)=O)cc(C(C)(C)C)cc1C(C)(C)C  798 µM

In order of rising EC90:
1. CCCC(=O)Nc1cc(C(C)(C)C)cc(C(C)(C)C)c1O  14.1 µM
2. CC(=O)Nc1cc(C(C)(C)C)cc(C(C)(C)C)c1O  14.8 µM
3. CCC(=O)Nc1cc(C(C)(C)C)cc(C(C)(C)C)c1O  64.5 µM
4. CC(C)(C)c1cc(Nc2ccccc2)c(O)c(C(C)(C)C)c1  169 µM
5. CC(C)(C)c1cc(N)c(O)c(C(C)(C)C)c1  288 µM
6. COc1c(Nc2ccccc2)cc(C(C)(C)C)cc1C(C)(C)C  624 µM
7. COc1c(NC(C)=O)cc(C(C)(C)C)cc1C(C)(C)C  1960 µM

system: Peritoneal macrophage cell; test: Inhibition of zymosan-stimulated ROS production in rat peritoneal macrophages; assay type: functional, cell-based
Method in brief: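 ROS generation measured by luminol-dependent chemiluminescence with and without compound; EC50 and EC90 taken as concentrations lowering luminescence intensity by 50% and 90%.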

With `COc1c(Nc2ccccc2)cc(C(C)(C)C)cc1C(C)(C)C` the Activity was “inactive”.
With `CCC(=O)Nc1cc(C(C)(C)C)cc(C(C)(C)C)c1O` the Activity was “inactive”.
In the case of `CC(=O)Nc1cc(C(C)(C)C)cc(C(C)(C)C)c1O`, the Activity is reported as “inactive”.
With `CCCC(=O)Nc1cc(C(C)(C)C)cc(C(C)(C)C)c1O` the Activity was “inactive”.

In order of falling EC50:
1. CC(C)(C)c1cc(Nc2ccccc2)c(O)c(C(C)(C)C)c1  9.8 µM
2. CC(C)(C)c1cc(N)c(O)c(C(C)(C)C)c1  0.06 µM

system: not listed separately; test: Cytotoxicity against human rhabdomyosarcoma cells assessed as maximum non-toxic concentrations after 72 hrs; assay type: functional
Method in brief: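 Non-infected RD cell cultures exposed to compound for 72 h; maximum non-toxic concentration determined.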

In order of rising Activity:
1. CC(C)(C)c1cc(N)c(O)c(C(C)(C)C)c1  113.2 µM
2. CC(C)(C)c1cc(Nc2ccccc2)c(O)c(C(C)(C)C)c1  336.7 µM
3. CC(=O)Nc1cc(C(C)(C)C)cc(C(C)(C)C)c1O  379.7 µM
4. CCCC(=O)Nc1cc(C(C)(C)C)cc(C(C)(C)C)c1O  686.2 µM
5. CCC(=O)Nc1cc(C(C)(C)C)cc(C(C)(C)C)c1O  720.9 µM
6. COc1c(Nc2ccccc2)cc(C(C)(C)C)cc1C(C)(C)C  722 µM
7. COc1c(NC(C)=O)cc(C(C)(C)C)cc1C(C)(C)C  1444 µM
